Laboratory results as given in ChEMBL document CHEMBL5724801, “EUbOPEN Chemogenomics Library - Multiplex” (2024).
Values joined by “and” are separate entries in the source; they are usually repeats but may differ in a detail not shown here. Identical values can stand only once.

test system: HEK-293T; experiment: Multiplex assay against HEK293T; type: toxicity, cell-based; conditions: human, 12 h, 1 µM, compound concentration 1 uM
How it was run: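 Values for tubulin, mitochondrial-mass and membrane-permeability phenotypes are per cents of cells with healthy nuclei. These cells were identified by CellPathfinder machine-learning gating of live cells that had been stained at seeding with Hoechst33342, BioTracker Green Microtubule Cytoskeleton Dye, MitoTracker Red and Annexin V Alexa Fluor 680 and imaged on a CQ1 microscope at 37°C and 5% CO2 after compound addition. The gating first set Hoechst high-intensity objects apart from normal cells, then split normal cells into healthy, pyknosed or fragmented nuclei, and pyknosed cells into mitotic or apoptotic.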

SMILES	Population Apoptotic (%)	Population Fragmented Nuclei (%)	Population Hoechst High Intensity Objects (%)	Population Membrane Permeable-Phenotype (%)	Population Mitotic Cells (%)	Population Normal (%)	Population Pyknosed Nuclei (%)	Population Healthy Nuclei (%)	Population Mitochondria Different-Phenotype (%)	Population Tubulin-Different-Phenotype (%)
CNc1nc(NCc2ncccn2)c2c(-c3ccc4ncccc4c3)c[nH]c2n1	9.22% and 10.1%	2.26% and 3.88%	0.25% and 0%	0.81% and 0%	90.78% and 89.9%	99.75% and 100%	35.43% and 76.74%			
Br.CS(=O)(=O)Nc1c(O)ccc2c1CCCC2C1=NCCN1 (configuration not stated)	40% and 43%	7% and 5%	5% and 8%	0%	59% and 56%	94% and 91%	12%	80% and 81%	45% and 52%	26% and 18%

same assay, conditions: human, 12 h, 1 µM, compound concentration 1 uM

SMILES	Total Cell Count
Br.CS(=O)(=O)Nc1c(O)ccc2c1CCCC2C1=NCCN1 (configuration not stated)	407 and 334

same assay, conditions: human, 12 h, 10 µM, compound concentration 10 uM

SMILES	Population Apoptotic (%)	Population Fragmented Nuclei (%)	Population Hoechst High Intensity Objects (%)	Population Membrane Permeable-Phenotype (%)	Population Mitotic Cells (%)	Population Normal (%)	Population Pyknosed Nuclei (%)	Population Tubulin-Different-Phenotype (%)	Total Cell Count	Population Healthy Nuclei (%)
CNc1nc(NCc2ncccn2)c2c(-c3ccc4ncccc4c3)c[nH]c2n1	13.38% and 23.23%	2.88% and 3.98%	0.64% and 0%	0	86.62% and 76.77%	99.36% and 100%	45.51% and 88.07%	20.5% and 42.86%	314 and 176	
Br.CS(=O)(=O)Nc1c(O)ccc2c1CCCC2C1=NCCN1 (configuration not stated)	48% and 55%	8% and 6%	12% and 14%	0	52% and 44%	87% and 85%	14%	33% and 26%	381 and 292	76% and 79%

same assay, conditions: human, 12 h, 10 µM, compound concentration 10 uM

SMILES	Population Mitochondria Different-Phenotype (%)
Br.CS(=O)(=O)Nc1c(O)ccc2c1CCCC2C1=NCCN1 (configuration not stated)	60% and 67%

same assay, conditions: human, 24 h, 1 µM, compound concentration 1 uM

SMILES	Population Apoptotic (%)	Population Fragmented Nuclei (%)	Population Healthy Nuclei (%)	Population Hoechst High Intensity Objects (%)	Population Membrane Permeable-Phenotype (%)	Population Mitochondria Different-Phenotype (%)	Population Mitotic Cells (%)	Population Normal (%)	Population Pyknosed Nuclei (%)	Population Tubulin-Different-Phenotype (%)
CNc1nc(NCc2ncccn2)c2c(-c3ccc4ncccc4c3)c[nH]c2n1	7.44% and 13.04%	1.55% and 3.01%	79.72% and 45.11%	0.15% and 0%	0.78% and 0%	15.34% and 13.33%	92.56% and 86.96%	99.85% and 100%	18.73% and 51.88%	9.13% and 10%
Br.CS(=O)(=O)Nc1c(O)ccc2c1CCCC2C1=NCCN1 (configuration not stated)	38% and 55%	10% and 6%	79% and 80%	5% and 8%	1% and 0%	34% and 41%	61% and 44%	94% and 91%	10% and 13%	21% and 17%

same assay, conditions: human, 24 h, 1 µM, compound concentration 1 uM

SMILES	Total Cell Count
Br.CS(=O)(=O)Nc1c(O)ccc2c1CCCC2C1=NCCN1 (configuration not stated)	549 and 387

same assay, conditions: human, 24 h, 10 µM, compound concentration 10 uM

SMILES	Population Apoptotic (%)	Population Fragmented Nuclei (%)	Population Healthy Nuclei (%)	Population Hoechst High Intensity Objects (%)	Population Membrane Permeable-Phenotype (%)	Population Mitochondria Different-Phenotype (%)	Population Mitotic Cells (%)	Population Normal (%)	Population Tubulin-Different-Phenotype (%)	Total Cell Count
CNc1nc(NCc2ncccn2)c2c(-c3ccc4ncccc4c3)c[nH]c2n1	21.74% and 18.6%	2.16% and 2.65%	75.72% and 29.1%	0%	2.22% and 7.27%	39.37% and 32.73%	78.26% and 81.4%	100%	28.89% and 25.45%	416 and 189
Br.CS(=O)(=O)Nc1c(O)ccc2c1CCCC2C1=NCCN1 (configuration not stated)	30% and 34%	11%	75% and 77%	6% and 11%	0%	40% and 46%	69% and 65%	93% and 88%	23% and 21%	451 and 377

same assay, conditions: human, 24 h, 10 µM, compound concentration 10 uM

SMILES	Population Pyknosed Nuclei (%)
Br.CS(=O)(=O)Nc1c(O)ccc2c1CCCC2C1=NCCN1 (configuration not stated)	12% and 10%

same assay, conditions: human, 48 h, 1 µM, compound concentration 1 uM

SMILES	Population Fragmented Nuclei (%)	Population Healthy Nuclei (%)	Population Hoechst High Intensity Objects (%)	Population Membrane Permeable-Phenotype (%)	Population Mitochondria Different-Phenotype (%)	Population Mitotic Cells (%)	Population Normal (%)	Population Apoptotic (%)	Population Pyknosed Nuclei (%)	Population Tubulin-Different-Phenotype (%)
CNc1nc(NCc2ncccn2)c2c(-c3ccc4ncccc4c3)c[nH]c2n1	3.92% and 2.35%	88.02% and 64.71%	0% and 0.58%	3.68% and 0.91%	13.1% and 22.73%	93.46% and 80.36%	100% and 99.42%			
Br.CS(=O)(=O)Nc1c(O)ccc2c1CCCC2C1=NCCN1 (configuration not stated)	14% and 11%	78%	4% and 6%	0%	20% and 22%	87% and 70%	95% and 93%	12% and 29%	7% and 9%	14% and 12%

same assay, conditions: human, 48 h, 1 µM, compound concentration 1 uM

SMILES	Total Cell Count
Br.CS(=O)(=O)Nc1c(O)ccc2c1CCCC2C1=NCCN1 (configuration not stated)	859 and 532

same assay, conditions: human, 48 h, 10 µM, compound concentration 10 uM

SMILES	Population Apoptotic (%)	Population Fragmented Nuclei (%)	Population Healthy Nuclei (%)	Population Hoechst High Intensity Objects (%)	Population Membrane Permeable-Phenotype (%)	Population Mitochondria Different-Phenotype (%)	Population Mitotic Cells (%)	Population Normal (%)	Population Pyknosed Nuclei (%)	Population Tubulin-Different-Phenotype (%)
CNc1nc(NCc2ncccn2)c2c(-c3ccc4ncccc4c3)c[nH]c2n1	10.91% and 21.43%	4.49% and 5.56%	86.38% and 55.56%	0% and 2.7%	2.12% and 5%	57.5% and 60%	89.09% and 78.57%	100% and 97.3%		
Br.CS(=O)(=O)Nc1c(O)ccc2c1CCCC2C1=NCCN1 (configuration not stated)	34% and 48%	16% and 14%	76% and 79%	4%	1% and 0%	22% and 27%	65% and 51%	95%	6% and 5%	12% and 11%

same assay, conditions: human, 48 h, 10 µM, compound concentration 10 uM

SMILES	Total Cell Count
Br.CS(=O)(=O)Nc1c(O)ccc2c1CCCC2C1=NCCN1 (configuration not stated)	671 and 584
